{
  "source": "ChEMBL document CHEMBL1629616",
  "about": "(Antimicrob Agents Chemother, 2009)",
  "key": {"Cytochrome P450 2B6 [1]": {"target": "T1, Cytochrome P450 2B6 (Homo sapiens, UniProt P20813)", "T1 sequence (P20813 whole entry)": "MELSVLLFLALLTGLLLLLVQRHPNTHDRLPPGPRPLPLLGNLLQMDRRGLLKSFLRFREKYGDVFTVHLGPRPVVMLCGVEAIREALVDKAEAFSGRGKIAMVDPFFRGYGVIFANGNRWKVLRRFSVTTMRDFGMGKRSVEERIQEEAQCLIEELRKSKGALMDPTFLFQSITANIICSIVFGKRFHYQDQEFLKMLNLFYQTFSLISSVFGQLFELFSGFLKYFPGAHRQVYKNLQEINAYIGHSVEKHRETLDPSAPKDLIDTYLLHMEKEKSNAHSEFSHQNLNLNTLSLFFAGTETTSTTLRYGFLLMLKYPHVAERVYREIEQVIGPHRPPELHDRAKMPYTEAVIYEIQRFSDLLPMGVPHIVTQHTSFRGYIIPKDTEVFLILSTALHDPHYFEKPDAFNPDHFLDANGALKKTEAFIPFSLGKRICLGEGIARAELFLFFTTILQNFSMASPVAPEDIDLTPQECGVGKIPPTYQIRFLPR", "experiment": "Inhibition of CYP2B6 in human liver microsomes using efavirenz as probe after 10 mins", "format": "ADME, Microsome", "method_in_brief": "(§1)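 Ethyl acetate extraction under alkaline pH; 8-hydroxyefavirenz measured by HPLC-UV at 245 nm with ritonavir internal standard. IC50 from log concentration versus percent activity remaining.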"}, "[2]": {"experiment": "Inhibition of CYP3A using testosterone as probe", "format": "ADME"}, "Cytochrome P450 2B6 [3]": {"target": "T1, Cytochrome P450 2B6", "experiment": "Inhibition of CYP2B6 in human liver microsomes assessed as efavirenz 8-hydroxylation after 10 mins", "format": "ADME, Microsome", "method_in_brief": "as §1"}, "Cytochrome P450 2B6 [4]": {"target": "T1, Cytochrome P450 2B6", "experiment": "Inhibition of CYP2B6 in human liver microsomes at 10 uM preincubated for 5 to 30 mins", "format": "ADME, Microsome", "method_in_brief": "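Efavirenz (final 100 μM) then added and incubated 10 min with cofactors. Activity compared with 0-min controls lacking inhibitor and NADPH.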"}, "Cytochrome P450 2B6 [5]": {"target": "T1, Cytochrome P450 2B6", "experiment": "Inhibition of CYP2B6 in human liver microsomes assessed as efavirenz 8-hydroxylation after 10 mins by Dixon plot analysis", "format": "ADME, Microsome", "method_in_brief": "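8-Hydroxyefavirenz measured by HPLC-UV. Ki from nonlinear regression to competitive, noncompetitive and uncompetitive models, chosen using Dixon plots.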"}, "CYP1A2": {"target": "T2, CYP1A2 (Homo sapiens, UniProt P05177)", "T2 sequence (P05177 whole entry)": "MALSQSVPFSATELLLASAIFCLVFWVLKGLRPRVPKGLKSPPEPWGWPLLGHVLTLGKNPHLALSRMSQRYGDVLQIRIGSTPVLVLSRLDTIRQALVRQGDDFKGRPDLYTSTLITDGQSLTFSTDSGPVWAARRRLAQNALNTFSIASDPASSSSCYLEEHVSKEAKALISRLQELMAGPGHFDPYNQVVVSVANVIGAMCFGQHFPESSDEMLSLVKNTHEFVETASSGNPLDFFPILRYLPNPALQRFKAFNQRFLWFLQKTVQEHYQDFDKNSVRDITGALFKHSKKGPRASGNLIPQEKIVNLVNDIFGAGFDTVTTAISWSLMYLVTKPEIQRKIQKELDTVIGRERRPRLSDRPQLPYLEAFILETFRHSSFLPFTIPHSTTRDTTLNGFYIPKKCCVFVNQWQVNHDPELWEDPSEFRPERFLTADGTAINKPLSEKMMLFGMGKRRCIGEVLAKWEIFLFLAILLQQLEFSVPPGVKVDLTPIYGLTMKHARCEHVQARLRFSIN", "experiment": "Inhibition of CYP1A2 in human liver microsomes assessed as phenacetin O-deethylation at 100 uM after 30 mins", "format": "ADME, Microsome", "settings": "probe phenacetin (O-deethylation); call rule not given here"}, "[6]": {"experiment": "Inhibition of CYP3A using midazolam as probe", "format": "ADME", "method_in_brief": "(§2)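 1′-Hydroxymidazolam measured by HPLC-UV at 230 nm with desmethyldiazepam internal standard. IC50 from log concentration versus percent activity remaining.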"}, "Cytochrome P450 2B6 [7]": {"target": "T1, Cytochrome P450 2B6", "experiment": "Inhibition of CYP2B6 in human liver microsomes assessed as 8-hydroxyefavirenz 14-hydroxylation after 10 mins", "format": "ADME, Microsome"}, "CYP2D6": {"target": "CYP2D6 (Homo sapiens, UniProt P10635)", "sequence (P10635 whole entry)": "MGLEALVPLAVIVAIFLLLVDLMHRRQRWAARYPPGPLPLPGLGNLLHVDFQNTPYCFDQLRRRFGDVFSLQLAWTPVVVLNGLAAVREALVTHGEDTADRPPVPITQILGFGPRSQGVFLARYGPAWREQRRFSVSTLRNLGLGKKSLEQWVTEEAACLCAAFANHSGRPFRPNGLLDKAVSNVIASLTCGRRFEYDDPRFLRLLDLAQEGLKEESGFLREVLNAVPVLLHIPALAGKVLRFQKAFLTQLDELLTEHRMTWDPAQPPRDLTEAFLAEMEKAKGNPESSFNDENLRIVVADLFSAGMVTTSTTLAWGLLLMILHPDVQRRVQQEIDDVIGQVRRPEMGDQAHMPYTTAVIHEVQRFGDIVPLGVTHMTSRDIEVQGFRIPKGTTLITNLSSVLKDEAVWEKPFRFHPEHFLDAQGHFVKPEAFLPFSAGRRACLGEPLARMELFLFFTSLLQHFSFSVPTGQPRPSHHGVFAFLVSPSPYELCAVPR", "experiment": "Inhibition of CYP2D6 in human liver microsomes assessed as dextromethorphan O-demethylation at 100 uM after 30 mins", "format": "ADME, Microsome", "settings": "probe dextromethorphan (O-demethylation)"}, "Cytochrome P450 2B6 [8]": {"target": "T1, Cytochrome P450 2B6", "experiment": "Inhibition of CYP2B6 in human liver microsomes assessed as metabolite formation at 10 uM preincubated for 60 mins", "format": "ADME, Microsome"}, "CYP2C8": {"target": "T3, CYP2C8 (Homo sapiens, UniProt P10632)", "T3 sequence (P10632 whole entry)": "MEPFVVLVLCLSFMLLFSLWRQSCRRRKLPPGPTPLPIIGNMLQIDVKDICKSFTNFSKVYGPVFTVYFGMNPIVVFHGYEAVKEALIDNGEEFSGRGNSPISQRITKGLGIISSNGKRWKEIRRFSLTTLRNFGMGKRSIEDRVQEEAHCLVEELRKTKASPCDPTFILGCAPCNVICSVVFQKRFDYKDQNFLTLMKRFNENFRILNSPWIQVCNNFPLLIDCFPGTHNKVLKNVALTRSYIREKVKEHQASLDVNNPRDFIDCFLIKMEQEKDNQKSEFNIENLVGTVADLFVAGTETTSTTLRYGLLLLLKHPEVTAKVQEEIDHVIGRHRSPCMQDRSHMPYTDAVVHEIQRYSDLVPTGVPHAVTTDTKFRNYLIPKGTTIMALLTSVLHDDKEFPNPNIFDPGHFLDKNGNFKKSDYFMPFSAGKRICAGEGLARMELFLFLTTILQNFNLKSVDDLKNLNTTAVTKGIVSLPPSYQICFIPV", "experiment": "Inhibition of CYP2C8 in human liver microsomes assessed as amodiquine N-deethylation at 100 uM after 15 mins", "format": "ADME, Microsome", "settings": "probe amodiquine (N-deethylation)"}, "CYP2A6": {"target": "T4, CYP2A6 (Homo sapiens, UniProt P11509)", "T4 sequence (P11509 whole entry)": "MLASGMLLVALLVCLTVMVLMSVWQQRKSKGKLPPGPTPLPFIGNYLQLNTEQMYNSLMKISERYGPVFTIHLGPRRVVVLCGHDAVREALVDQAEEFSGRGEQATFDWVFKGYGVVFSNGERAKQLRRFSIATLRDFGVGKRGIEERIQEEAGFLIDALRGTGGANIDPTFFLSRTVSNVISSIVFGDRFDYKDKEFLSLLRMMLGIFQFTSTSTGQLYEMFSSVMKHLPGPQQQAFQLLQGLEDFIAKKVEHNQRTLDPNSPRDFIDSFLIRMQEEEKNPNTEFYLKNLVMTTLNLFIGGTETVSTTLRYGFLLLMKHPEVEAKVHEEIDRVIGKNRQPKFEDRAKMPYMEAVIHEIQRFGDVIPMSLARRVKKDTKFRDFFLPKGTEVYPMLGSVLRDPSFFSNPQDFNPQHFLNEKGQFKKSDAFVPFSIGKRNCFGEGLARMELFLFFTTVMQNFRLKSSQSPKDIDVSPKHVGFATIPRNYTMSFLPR", "experiment": "Inhibition of CYP2A6 in human liver microsomes assessed as coumarin 7-hydroxylation at 100 uM after 15 mins", "format": "ADME, Microsome", "settings": "probe coumarin (7-hydroxylation)"}, "Cytochrome P450 2B6 [9]": {"target": "T1, Cytochrome P450 2B6", "experiment": "Inhibition of human CYP2B6 expressed in baculovirus assessed as voriconazole N-oxide formation", "format": "ADME"}, "[10]": {"experiment": "Inhibition of CYP3A using felodipine as probe", "format": "ADME"}, "Cytochrome P450 2B6 [11]": {"target": "T1, Cytochrome P450 2B6", "experiment": "Inhibition of CYP2B6 in human liver microsomes assessed as efavirenz 8-hydroxylation at 10 uM after 60 mins", "format": "ADME, Microsome", "settings": "1 h"}, "[12]": {"experiment": "Inhibition of CYP3A using nifedipine as probe", "format": "ADME"}, "Cytochrome P450 2B6 [13]": {"target": "T1, Cytochrome P450 2B6", "experiment": "Inhibition of CYP2B6 in human liver microsomes using bupropion as probe after 15 mins"}, "Cytochrome P450 2B6 [14]": {"target": "T1, Cytochrome P450 2B6", "experiment": "Inhibition of CYP2B6 in human liver microsomes assessed as bupropion 4-hydroxylation after 15 mins by Dixon plot analysis", "format": "ADME, Microsome"}, "CYP3A": {"target": "CYP3A (Homo sapiens, UniProt P08684+P20815+P24462+Q9HB55)", "experiment": "Inhibition of CYP3A in human liver microsomes assessed as midazolam 1'- hydroxylation after 5 mins", "format": "ADME, Microsome", "settings": "probe midazolam (1'-hydroxylation)", "method_in_brief": "as §2"}, "Cytochrome P450 2B6 [15]": {"target": "T1, Cytochrome P450 2B6", "experiment": "Inhibition of CYP2B6 in human liver microsomes assessed as bupropion 4-hydroxylation after 15 mins"}, "Cytochrome P450 2B6 [16]": {"target": "T1, Cytochrome P450 2B6", "experiment": "Inhibition of CYP2B6 in human liver microsomes using 8-hydroxyefavirenz as probe after 10 mins", "format": "ADME, Microsome"}},
  "data": [
    {"smiles": "C[C@@H](c1ncncc1F)[C@](O)(Cn1cncn1)c1ccc(F)cc1F", "note": "[VORICONAZOLE]", "values": [
      {"measurement": "IC50", "setting": "Cytochrome P450 2B6 [1]", "result": 1710, "unit": "nM"},
      {"measurement": "IC50", "setting": "[2]", "result": 54, "unit": "µM"},
      {"measurement": "IC50", "setting": "Cytochrome P450 2B6 [3]", "result": 1710, "unit": "nM"},
      {"measurement": "inhibition (INH)", "setting": "Cytochrome P450 2B6 [4]", "result": "Not Active"},
      {"measurement": "Ki", "setting": "Cytochrome P450 2B6 [5]", "result": 400, "unit": "nM"},
      {"measurement": "inhibition at 0.5 h, 100 µM", "setting": "CYP1A2", "result": "< 25", "unit": "%"},
      {"measurement": "IC50", "setting": "[6]", "result": 10.5, "unit": "µM"},
      {"measurement": "IC50", "setting": "Cytochrome P450 2B6 [7]", "result": 790, "unit": "nM"},
      {"measurement": "inhibition at 0.5 h, 100 µM", "setting": "CYP2D6", "result": "< 25", "unit": "%"},
      {"measurement": "inhibition (INH)", "setting": "Cytochrome P450 2B6 [8]", "result": "Active"},
      {"measurement": "inhibition at 0.25 h, 100 µM", "setting": "CYP2C8", "result": "< 25", "unit": "%"},
      {"measurement": "inhibition at 0.25 h, 100 µM", "setting": "CYP2A6", "result": "< 25", "unit": "%"},
      {"measurement": "IC50", "setting": "Cytochrome P450 2B6 [9]", "result": 12.2, "unit": "µM"},
      {"measurement": "IC50", "setting": "[10]", "result": 50, "unit": "µM"},
      {"measurement": "inhibition (INH)", "setting": "Cytochrome P450 2B6 [11]", "result": "Not Active"},
      {"measurement": "IC50", "setting": "[12]", "result": 10.5, "unit": "µM"},
      {"measurement": "IC50", "setting": "Cytochrome P450 2B6 [13]", "result": 1190, "unit": "nM"},
      {"measurement": "Ki", "setting": "Cytochrome P450 2B6 [14]", "result": 340, "unit": "nM"},
      {"measurement": "IC50 at 5 min", "setting": "CYP3A", "result": 2900, "unit": "nM"},
      {"measurement": "IC50", "setting": "Cytochrome P450 2B6 [15]", "result": 1190, "unit": "nM"},
      {"measurement": "IC50", "setting": "Cytochrome P450 2B6 [16]", "result": 790, "unit": "nM"}
    ]}
  ]
}
